Measured values from ChEMBL document CHEMBL4354811, “Discovery of Novel Aryl Carboxamide Derivatives as Hypoxia-Inducible Factor 1α Signaling Inhibitors with Potent Activities of Anticancer Metastasis” (J Med Chem, 2019).
One block for each compound: values may come before it. Active and inactive are the calls of the source. The calls are words filed in the database; no cut-off is given here.

Key:
Danio rerio [1] = species: Danio rerio; test: Antiangiogenic activity in […]/EGFP transgenic zebrafish embryo assessed as destruction of subintestinal vessel at 0.5 uM incubated for 24 hrs by confocal microscopic method; format: functional, organism-based
In short: (§1)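 Transgenic zebrafish with GFP-labeled vascular endothelium; embryos selected, […], exposed 24 h to 0.5 or 1 μM (DMSO vehicle, n = 10; apatinib 0.5 μM reference); SIVs imaged by confocal microscopy and counted per field; means ± SD, three independent experiments.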

[2] = target: Hypoxia-inducible factor 1-alpha (Homo sapiens) (UniProt Q16665); test: Inhibition of HIF1alpha transcriptional activity in hypoxia-induced human HCCLM3 cells co-transfected with luciferase reporter plasmid containing five copies of HREs and pRL-SV40 plasmid encoding Renilla luciferase at 10 uM incubated with compound under normoxia for 1 hr followed by hypoxia induction and measured after 24 hrs by HRE-dependent dual luciferase reporter gene assay relative to control
Hypoxia-inducible factor 1-alpha (Homo sapiens), sequence (Q16665 whole entry, looked up): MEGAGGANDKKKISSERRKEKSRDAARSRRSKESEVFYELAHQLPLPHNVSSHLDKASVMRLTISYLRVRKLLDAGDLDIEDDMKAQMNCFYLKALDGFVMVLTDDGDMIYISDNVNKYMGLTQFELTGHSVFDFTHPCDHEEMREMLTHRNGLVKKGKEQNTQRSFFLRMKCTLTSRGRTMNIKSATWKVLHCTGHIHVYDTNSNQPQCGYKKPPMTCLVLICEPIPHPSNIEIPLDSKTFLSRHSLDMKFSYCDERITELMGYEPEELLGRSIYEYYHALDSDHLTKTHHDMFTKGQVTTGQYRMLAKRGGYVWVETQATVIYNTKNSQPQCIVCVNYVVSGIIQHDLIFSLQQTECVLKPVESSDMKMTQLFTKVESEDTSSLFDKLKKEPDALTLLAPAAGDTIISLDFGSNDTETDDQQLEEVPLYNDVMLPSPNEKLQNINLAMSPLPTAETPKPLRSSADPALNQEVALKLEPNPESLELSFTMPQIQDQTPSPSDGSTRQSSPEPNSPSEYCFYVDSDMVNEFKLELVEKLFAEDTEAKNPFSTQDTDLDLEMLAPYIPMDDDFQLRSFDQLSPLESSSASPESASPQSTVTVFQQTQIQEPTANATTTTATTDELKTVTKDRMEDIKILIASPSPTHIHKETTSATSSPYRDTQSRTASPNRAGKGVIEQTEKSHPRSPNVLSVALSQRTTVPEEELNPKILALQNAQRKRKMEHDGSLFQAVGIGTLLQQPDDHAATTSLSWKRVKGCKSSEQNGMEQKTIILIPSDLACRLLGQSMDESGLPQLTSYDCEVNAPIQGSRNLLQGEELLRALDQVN
In short: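 LM3 cells co-transfected with firefly luciferase reporter carrying five HRE copies plus pRL-SV40 Renilla plasmid; after transfection treated and kept under hypoxia; firefly luminescence normalized to Renilla. Single-point inhibition rate at 10 μM; IC50 for selected compounds.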

[3] = Cytotoxicity against human HCCLM3 cells assessed as reduction in cell viability incubated for 48 hrs by MTT assay; format: cell-based
HCCLM3 = test: Inhibition of HIF1alpha accumulation in hypoxia-induced human HCCLM3 cells at 10 uM incubated with compound under normoxia for 1 hr followed by hypoxia induction and measured after 24 hrs by Western blot analysis; format: functional, cell-based
In short: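 LM3 cells treated at 10 μM under hypoxia; HIF-1α protein by western blot, LW6 as reference.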

[4] = target: Hypoxia-inducible factor 1-alpha (Homo sapiens) (UniProt Q16665); test: (§2) Potency index, ratio of IC50 for 2-Methyl-N-phenethylthiazole-4-carboxamide to IC50 for test compound for inhibition of HIF1alpha transcriptional activity in hypoxia-induced human HCCLM3 cells incubated with compound under normoxia for 1 hr followed by hypoxia induction and measured after 24 hrs by HRE-dependent dual luciferase reporter gene assay
[5] = target: Hypoxia-inducible factor 1-alpha (Homo sapiens) (UniProt Q16665); test: as §2, with “LW6” for “2-Methyl-N-phenethylthiazole-4-carboxamide”
MDA-MB-231 [6] = test: Inhibition of HIF1alpha accumulation in hypoxia-induced human MDA-MB-231 cells incubated with compound under normoxia for 1 hr followed by hypoxia induction and measured after 24 hrs by Western blot analysis; format: functional, cell-based
In short: (§3)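 MDA-MB-231, SKOV3 and HeLa cells exposed to hypoxia with compound at a range of concentrations; HIF-1α accumulation assessed by western blot.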

SK-OV-3 = test: Inhibition of HIF1alpha accumulation in hypoxia-induced human SKOV3 cells incubated with compound under normoxia for 1 hr followed by hypoxia induction and measured after 24 hrs by Western blot analysis; format: functional, cell-based; in short: as §3
HeLa = test: Inhibition of HIF1alpha accumulation in hypoxia-induced human HeLa cells incubated with compound under normoxia for 1 hr followed by hypoxia induction and measured after 24 hrs by Western blot analysis; format: functional, cell-based; in short: as §3
HUVEC [7] = test: Antiangiogenic activity in HUVEC assessed as reduction in VEGF mRNA expression incubated with compound under normoxia for 1 hr followed by hypoxia induction and measured after 24 hrs by real time-PCR analysis; format: functional, cell-based; details: Homo sapiens
In short: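 HUVECs treated with 0.5 or 1 μM; VEGF mRNA by real-time PCR, normalized to GAPDH, compared with normoxia and untreated hypoxic controls; means ± SD of three independent experiments.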

HUVEC [8] = test: Antiangiogenic activity in HUVEC assessed as suppression of capillary-like tubule formation at 2 to 5 uM incubated under hypoxia for 12 hrs by inverted microscopic method; format: functional, cell-based; details: Homo sapiens
In short: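 HUVECs seeded on matrigel-precoated wells under hypoxia, treated at 2 or 5 μM; capillary-like tubule branches photographed; representative of three independent experiments.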

HUVEC [9] = test: Antiangiogenic activity in HUVEC assessed as disruption in capillary-like tubule formation at 5 uM incubated under hypoxia for 12 hrs by inverted microscopic method; format: functional, Homo sapiens
In short: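 HUVECs on matrigel-precoated wells, incubated under hypoxia with 5 μM compound; tubule branches photographed; three independent experiments.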

Danio rerio [10] = species: Danio rerio; test: Antiangiogenic activity in […]/EGFP transgenic zebrafish embryo assessed as destruction of subintestinal vessel at 0.5 to 1 uM incubated for 24 hrs by confocal microscopic method; format: functional, organism-based; in short: as §1
MDA-MB-231 [11] = test: Inhibition of cell migration in human MDA-MB-231 cells incubated with compound under normoxia for 1 hr followed by hypoxia induction and measured after 24 hrs by wound healing assay based inverted microscopic method; format: functional
In short: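 Wound-healing: monolayer of MDA-MB-231 scratched, treated 2, 5, 10 μM or DMSO under normoxia 1 h then hypoxia 24 h; wound closure imaged; three independent experiments.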

MDA-MB-231 [12] = test: Inhibition of cell invasion in human MDA-MB-231 cells incubated with compound under normoxia for 1 hr followed by hypoxia induction and measured after 24 hrs by transwell assay/crystal violet staining based inverted microscopic method; format: functional
In short: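 Transwell with MDA-MB-231 cells in upper chamber on matrigel-precoated inserts; 2, 5, 10 μM under normoxia 1 h then hypoxia 24 h; invaded cells stained with crystal violet and counted; three experiments, means ± SD.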

MDA-MB-231 [13] = test: Induction of E-cadherin protein expression in human MDA-MB-231 cells incubated with compound under normoxia for 1 hr followed by hypoxia induction and measured after 24 hrs by Western blot analysis; format: functional, cell-based
In short: (§4)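 MDA-MB-231 cells given 2, 5 or 10 μM under normoxia 1 h, then hypoxia 24 h; E-cadherin, vimentin, MMP-2, MMP-9 by western blot, GAPDH loading control; three independent experiments.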

MDA-MB-231 [14] = test: Inhibition of vimentin protein expression in human MDA-MB-231 cells incubated with compound under normoxia for 1 hr followed by hypoxia induction and measured after 24 hrs by Western blot analysis; format: functional, cell-based; in short: as §4
MDA-MB-231 [15] = test: Downregulation of MMP2 protein expression in human MDA-MB-231 cells incubated with compound under normoxia for 1 hr followed by hypoxia induction and measured after 24 hrs by Western blot analysis; format: functional, cell-based; in short: as §4
MDA-MB-231 [16] = test: Downregulation of MMP9 protein expression in human MDA-MB-231 cells incubated with compound under normoxia for 1 hr followed by hypoxia induction and measured after 24 hrs by Western blot analysis; format: functional, cell-based; in short: as §4
MDA-MB-231 [17] = test: (§5) Antimetastatic activity against human MDA-MB-231 cells stable expressing luciferase xenografted in ip dosed BALB/c nude mouse assessed as reduction in lung colonization of tumor cells administered every 2 days for 3 weeks starting at 24 hrs post-trensfection and measured at 24 hrs after final dose by bioluminescent imaging assay; format: functional, organism-based
In short: (§6)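 Luciferase-expressing MDA-MB-231 cells injected into tail vein of BALB/c nude mice; i.p. vehicle or 15 and 30 mg/kg starting 24 h later, every 2 days for 20 days; bioluminescence imaged 24 h after last dose; lungs examined by H&E histology; n = 4 per group, mean ± SD.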

MDA-MB-231 [18] = test: as §5, with “final doses” for “final dose”, “by H and E staining method” for “by bioluminescent imaging assay”; format: functional, organism-based; in short: as §6
[19] = Toxicity in BALB/c nude mouse xenografted with human MDA-MB-231 cells stable expressing luciferase assessed as change in body weight at 15 to 30 mg/kg, ip administered every 2 days for 3 weeks starting at 24 hrs post-trensfection; format: organism-based; details: in vivo
In short: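 Tail-vein luciferase MDA-MB-231 lung-metastasis model in BALB/c nude mice; 15 or 30 mg/kg i.p. every 2 days for 20 days from 24 h post-injection; body weight recorded at study end.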

[20] = target: Hypoxia-inducible factor 1-alpha (Homo sapiens) (UniProt Q16665); test: Induction of HIF1alpha (unknown origin) degradation
HUVEC [21] = test: Antiproliferative activity against HUVEC at 2 to 5 uM; format: cell-based; details: human
MDA-MB-231 [22] = test: Induction of apoptosis in human MDA-MB-231 cells at 2 to 10 uM incubated for 24 hrs; format: cell-based; details: mda-mb-231, 24 h
MDA-MB-231 [23] = test: Inhibition of cell growth in human MDA-MB-231 cells at 2 to 10 uM incubated for 24 hrs; format: cell-based; details: mda-mb-231, 24 h

- inhibition [2]: 80%
SMILES: O=C(NCCc1ccccc1F)c1ccc(-c2cccs2)cn1
- CC50 at 48 h [3]: > 50 µM

- inhibition [2]: 77.2%
SMILES: O=C(NCCc1ccccc1Cl)c1ccc(-c2ccccc2)cc1
- CC50 at 48 h [3]: > 50 µM

- inhibition [2]: 82.2%
SMILES: O=C(NCCc1ccccc1)c1ccc(-c2ccccc2)cn1
- CC50 at 48 h [3]: > 50 µM

- inhibition [2]: 73.5%
SMILES: COC(=O)c1ccc(O)c(NC(=O)COc2ccc(C34CC5CC(CC(C5)C3)C4)cc2)c1
- HIF-1α accumulation inhibition (qualitative) (HCCLM3): Active
- CC50 at 48 h [3]: > 50 µM

- inhibition [2]: 60.7%
SMILES: O=C(NCCc1ccncc1)c1ccc(-c2ccccc2)cn1
- CC50 at 48 h [3]: > 50 µM

- inhibition [2]: 88.2%
SMILES: O=C(NCCc1ccccc1F)c1ccc(-c2ccsc2)cn1
- CC50 at 48 h [3]: > 50 µM

Further lines, the compound ahead of its results:

SMILES: N#CC1(c2ccc(NC(=O)c3cccnc3NCc3ccncc3)cc2)CCCC1
- Activity (Danio rerio [1]): Active

SMILES: N#Cc1ccccc1-c1ccc(C(=O)NCCc2ccccc2F)nc1
- inhibition [2]: 62.7%
- CC50 at 48 h [3]: > 50 µM

SMILES: O=C(NCCc1cccc(Cl)c1)c1ccc(-c2ccccc2)cn1
- inhibition [2]: 64.6%
- CC50 at 48 h [3]: > 50 µM

SMILES: O=C(NCCc1ccccc1F)c1ccc(-c2ccccc2)cn1
- inhibition [2]: 91.4%
- CC50 at 48 h [3]: > 50 µM

SMILES: O=C(NCCc1ccccc1F)c1ccc(-c2ccccc2F)cn1
- inhibition [2]: 83.8%
- CC50 at 48 h [3]: > 50 µM

SMILES: O=C(NCCc1ccccc1F)c1ccc(-c2cn[nH]c2)cn1
- inhibition [2]: 29.5%
- HIF-1α accumulation inhibition (qualitative) (HCCLM3): Active

SMILES: O=C(NCCc1ccncc1)c1nccc(-c2ccccc2)n1
- inhibition [2]: 61.5%
- CC50 at 48 h [3]: > 50 µM

SMILES: Nc1ccc(CCNC(=O)c2ccc(-c3ccccc3)cn2)cc1
- inhibition [2]: 60.2%
- CC50 at 48 h [3]: > 50 µM

SMILES: O=C(NCCc1ccncc1)c1nnc(-c2ccccc2)o1
- inhibition [2]: 67.3%
- CC50 at 48 h [3]: > 50 µM

SMILES: COc1ccccc1-c1ccc(C(=O)NCCc2ccccc2F)nc1
- inhibition [2]: 91.4 to 97.7%
- Ratio IC50 [4]: 170
- HIF-1α accumulation inhibition (qualitative) (HCCLM3): Active
- Ratio IC50 [5]: 10
- CC50 at 48 h [3]: > 50 µM
- inhibition (MDA-MB-231 [6]): Dose-dependent effect
- inhibition (SK-OV-3): Dose-dependent effect
- inhibition (HeLa): Dose-dependent effect
- Activity (HUVEC [7]): Dose-dependent effect
- Activity (HUVEC [8]): Active
- Activity (HUVEC [9]): 100%
- Activity (Danio rerio [10]): Active
- inhibition (MDA-MB-231 [11]): Dose-dependent effect
- inhibition (MDA-MB-231 [12]): Dose-dependent effect
- Activity (MDA-MB-231 [13]): Dose-dependent effect
- inhibition (MDA-MB-231 [14]): Dose-dependent effect
- inhibition (MDA-MB-231 [15]): Dose-dependent effect
- inhibition (MDA-MB-231 [16]): Dose-dependent effect
- Activity (MDA-MB-231 [17]): Dose-dependent effect
- Activity (MDA-MB-231 [18]): Dose-dependent effect
- Activity [19]: Non-Toxic
- Activity [20]: Active
- Activity (HUVEC [21]): Non-Toxic
- Activity (MDA-MB-231 [22]): Non-Toxic
- growth inhibition (GI) (MDA-MB-231 [23]): Non-Toxic

SMILES: Cc1nc(C(=O)NCCc2ccccc2)cs1
- inhibition [2]: 21.2%
- HIF-1α accumulation inhibition (qualitative) (HCCLM3): Active

SMILES: O=C(NCCc1ccccc1F)c1ccc(-c2ccoc2)cn1
- inhibition [2]: 73.4%
- HIF-1α accumulation inhibition (qualitative) (HCCLM3): Active
- CC50 at 48 h [3]: > 50 µM

SMILES: O=C(NCCc1ccccc1Cl)c1ccc(-c2ccccc2)cn1
- inhibition [2]: 68.4%
- CC50 at 48 h [3]: > 50 µM
